PMC8652384 (Experimental and Therapeutic Medicine, 2021)
Read-outs that look alike come from different tables or passages of the source. Residues, ends and D or L forms follow the SMILES beside them. *: point of attachment. Cbz = O=C(OCc1ccccc1)*

What was measured:
primary ALL = conditions: cited from earlier work
VLA-4 = VLA-4 (Homo sapiens, UniProt P05556+P13612); experiment: VLA-4 conformation activation assay; type: binding; conditions: LAX7R and TXL3 cells; without 5 mM Mn2+
Summary of the method: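 LAX7R or TXL3 cells, 1x10^6/ml in HEPES buffer pH 7.4 with 0.1% HSA, Ca2+ and Mg2+, incubated 30 min at 37°C with test compound (0-100 µM) or human VCAM-1 ([…]), 10% PE-HUTS-21, ±5 mM Mn2+. DAPI added during final 5 min. PE MFI read on viable cells by flow cytometry; isotype control gave nonspecific binding. Occupancy curves fitted by variable-slope sigmoidal model.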

integrin α4 [1] = molecular target: T1, integrin α4 (Homo sapiens, UniProt P05556+P13612); conditions: cited from earlier work
HUVECs = experiment: Endothelial tube formation assay; type: cell-based, human; conditions: data not shown
Summary of the method: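 HUVECs (4-6x10^4/well) pre-treated 30 min at 37°C with test compound (0, 5 or 25 µM) or a reference α4 antagonist (0 or 25 µM), then seeded on Matrigel-coated wells for 4-6 h at 37°C, 5% CO2. Three fields per well imaged by phase contrast (x100); nodes, segments, meshes and total area quantified by image analysis.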

[2] = cited from earlier work
integrin α4 [3] = molecular target: T1, integrin α4; experiment: Western blot analysis of integrin α4 protein; type: cell-based; conditions: MG132 1 µM; 96 h; LAX7R, LAX53, LAX56, REH

Compound: CCCC[C@H](NC(=O)N[C@@H](CC(=O)O)c1ccc2c(c1)OCO2)C(=O)N(Cc1cccs1)Cc1cccs1 [TBC3486]
- survival of mice with primary ALL (primary ALL): prolonged the survival of the mice

Compound: vascular cell adhesion molecule-1 [VCAM-1]
- conformation changes corresponding to VLA-4 activation (VLA-4): little conformation changes

Compound: natalizumab [NZM]
- de-adhesion of B-ALL cells from VCAM-1 (integrin α4 [1]): can cause the de-adhesion of B-ALL cells from VCAM-1
- angiogenesis inhibition (HUVECs): no statistical differences
- progressive multifocal leukoencephalopathy ([2]; patients treated with NZM): progressive multifocal leukoencephalopathy can arise
- patients with antibodies against natalizumab ([2]; patients with Crohn's disease): 7%
- patients with antibodies against natalizumab ([2]; patients with MS): 11%

Compound: CC(C)C[C@@H](C=O)NC(=O)[C@H](CC(C)C)NC(=O)[C@H](CC(C)C)NC(=O)OCc1ccccc1 [MG132] (Cbz-Leu-Leu-Leu-aldehyde)
- restoration of α4 decreased by AVA4746 (25 µM) (integrin α4 [3]): partially restored by MG132 in all cases apart from LAX56
